Data as given in ChEMBL document CHEMBL3272204, “Products from furans. 1. Sunthesis and anticoccidial and antimicrobial activity of 5-amino-5,6-dihydro-6-methoxy-2-methyl-2-(4'-biphenylyl)-2H-pyran-3(4H)-ones and related compounds” (1976).
In brackets after ≈: the same amount, converted by molar mass. Activity calls are given as the source filed them. No cut-off for these calls is given here.

Tests used:
Eimeria tenella [1] = assay: Anticoccidal activity against Eimeria tenella assessed as improved weight gain and mortality in chicken relative to noninfected control; format: functional, organism-based
How it was run: (§1)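 Chickens with experimental coccidiosis received compound orally in the diet at 0.05%, starting 1 day before infection. Efficacy was judged 6 days later from survival and weight gain.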

[2] = Antifungal activity against Trichophyton granulosum assessed as growth inhibition after 10 days at 28 degC; format: functional; details: Trichophyton mentagrophytes var. granulosum
How it was run: (§2)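 Twofold serial dilutions in Sabouraud broth. The minimum inhibitory concentration was read after 10 days at 28°.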

Eimeria acervulina [3] = assay: Anticoccidal activity against Eimeria acervulina assessed as improved weight gain and mortality in chicken relative to noninfected control; format: functional, organism-based; how it was run: as §1
Proteus vulgaris = assay: Antibacterial activity against Proteus vulgaris assessed as growth inhibition after 24 hrs; format: functional
How it was run: (§3)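 Twofold serial dilutions in nutrient broth. The minimum concentration inhibiting visible growth was read after 24 hr incubation at 37°.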

Escherichia coli = assay: Antibacterial activity against Escherichia coli 198 assessed as growth inhibition after 24 hrs; format: functional; how it was run: as §3
Enterococcus faecalis = assay: Antibacterial activity against Streptococcus faecalis assessed as growth inhibition after 24 hrs; format: functional; how it was run: as §3
Staphylococcus [4] = assay: Antibacterial activity against penicillin-sensitive Staphylococcus pyogenes assessed as growth inhibition after 24 hrs; format: functional
How it was run: (§4)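 Halving (twofold) serial dilutions of compound in nutrient broth, in vitro. Incubated 24 hr at 37°. Value reported is the lowest concentration that inhibited growth.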

Eimeria acervulina [5] = assay: Anticoccidal activity against Eimeria acervulina assessed as improved weight gain in chicken; format: functional, organism-based; how it was run: as §1
Klebsiella aerogenes = assay: Antibacterial activity against Aerobacter aerogenes assessed as growth inhibition after 24 hrs; format: functional; how it was run: as §3
[6] = (§5) Antibacterial activity against Salmonella pullorum assessed as growth inhibition after 24 hrs; format: functional, Salmonella enterica subsp. enterica serovar Pullorum; how it was run: as §3
Serratia marcescens = assay: Antibacterial activity against Serratia marcescens assessed as growth inhibition after 24 hrs; format: functional; how it was run: as §3
Pseudomonas aeruginosa = assay: Antibacterial activity against Pseudomonas aeruginosa assessed as growth inhibition after 24 hrs; format: functional; how it was run: as §3
Candida albicans = assay: Antifungal activity against Candida albicans assessed as growth inhibition after 5 days at 37 degC; format: functional
How it was run: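 Twofold serial dilutions in Sabouraud broth. The minimum inhibitory concentration was read after 5 days at 37°.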

Nannizzia gypsea = assay: Antifungal activity against Microsporum gypseum assessed as growth inhibition after 10 days at 28 degC; format: functional; how it was run: as §2
Klebsiella pneumoniae = assay: Antibacterial activity against Klebsiella pneumoniae assessed as growth inhibition after 24 hrs; format: functional; how it was run: as §3
Staphylococcus [7] = assay: Antibacterial activity against penicillin-resistant Staphylococcus pyogenes assessed as growth inhibition after 24 hrs; format: functional; how it was run: as §4
[8] = system: Salmonella enterica subsp. enterica serovar Pullorum; assay: as §5; format: functional; how it was run: as §3
Eimeria tenella [9] = assay: Anticoccidal activity against Eimeria tenella assessed as improved weight gain in chicken at 0.05%, po; format: functional, organism-based; how it was run: as §1
[10] = Proteus vulgaris, 24 h, read-out: MIC
[11] = Escherichia coli, 198, 24 h, read-out: MIC
[12] = Enterococcus faecalis, 24 h, read-out: MIC
[13] = Staphylococcus, 24 h, read-out: MIC
[14] = Klebsiella aerogenes, 24 h, read-out: MIC
[15] = Salmonella enterica, 24 h, read-out: MIC
[16] = Serratia marcescens, 24 h, read-out: MIC
[17] = Pseudomonas aeruginosa, 24 h, read-out: MIC
[18] = Nannizzia gypsea, 240 h, read-out: MIC
[19] = Klebsiella pneumoniae, 24 h, read-out: MIC
[20] = Candida albicans, 120 h, read-out: MIC

Row | SMILES | Activity (Eimeria tenella [1]) | MIC [2] | Activity (Eimeria acervulina [3]) | MIC (Proteus vulgaris; [10]) [µg/mL] | MIC (Escherichia coli; [11]) [µg/mL] | MIC (Enterococcus faecalis; [12]) [µg/mL] | MIC (Staphylococcus [4]; [13]) [µg/mL] | MIC (Klebsiella aerogenes; [14]) [µg/mL] | MIC [6, 15] [µg/mL] | MIC (Serratia marcescens; [16]) [µg/mL] | MIC (Candida albicans) | MIC (Proteus vulgaris) | MIC (Escherichia coli) | MIC (Enterococcus faecalis) | MIC (Staphylococcus [4]) | MIC (Klebsiella aerogenes) | MIC (Serratia marcescens) | MIC (Pseudomonas aeruginosa) | MIC (Klebsiella pneumoniae) | MIC (Staphylococcus [7]) | further results
1 | COC1OC(C)(c2ccc(-c3ccccc3)cc2)C(=O)CC1N(C)C (stereo in doubt; 2a) [listing 1 of 2 here] | Active | 8 µg/mL (≈ 23.6 µM) | Active |  |  |  |  |  |  |  |  |  |  |  |  |  |  |  |  |  | 
2 | COC1OC(C)(c2ccc(-c3ccccc3)cc2)C(=O)CC1N1CCOCC1 (stereo not given) | Active | 16 µg/mL (≈ 41.9 µM) |  | 3.2 (≈ 8.39 µM) | 3.2 (≈ 8.39 µM) | 3.2 (≈ 8.39 µM) | 3.2 (≈ 8.39 µM) | 3.2 (≈ 8.39 µM) | 3.2 (≈ 8.39 µM) | 3.2 (≈ 8.39 µM) | inactive |  |  |  |  |  |  |  |  |  | Activity (Eimeria acervulina [5]): inactive; MIC (Pseudomonas aeruginosa; [17]): 3.2 µg/mL (≈ 8.39 µM); MIC (Nannizzia gypsea; [18]): 3.2 µg/mL (≈ 8.39 µM); MIC (Klebsiella pneumoniae; [19]): 3.2 µg/mL (≈ 8.39 µM); MIC (Staphylococcus [7]; [13]): 3.2 µg/mL (≈ 8.39 µM)
3 | CN(C)C(=O)OC1C=CC(=O)C(C)(c2ccc(-c3ccccc3)cc2)O1 (stereo not given) | Active | 6.2 µg/mL (≈ 17.6 µM) | Active | 6.2 (≈ 17.6 µM) | 6.2 (≈ 17.6 µM) | 6.2 (≈ 17.6 µM) | 6.2 (≈ 17.6 µM) | 6.2 (≈ 17.6 µM) | 6.2 (≈ 17.6 µM) | 6.2 (≈ 17.6 µM) |  |  |  |  |  |  |  |  |  |  | MIC (Pseudomonas aeruginosa; [17]): 6.2 µg/mL (≈ 17.6 µM); MIC (Candida albicans; [20]): 50 µg/mL (≈ 142 µM); MIC (Nannizzia gypsea; [18]): 8 µg/mL (≈ 22.8 µM); MIC (Klebsiella pneumoniae; [19]): 6.2 µg/mL (≈ 17.6 µM); MIC (Staphylococcus [7]; [13]): 6.2 µg/mL (≈ 17.6 µM)
4 | COC1C=CC(=O)C(C)(c2ccc(-c3ccccc3)cc2)O1 (stereo in doubt; 1a) [listing 1 of 2 here] | Active | 1 µg/mL (≈ 3.4 µM) |  |  |  |  |  |  |  |  |  |  |  |  |  |  |  |  |  |  | 
5 | COC1OC(C)(c2ccc(-c3ccccc3)cc2)C(=O)CC1N(C)C (stereo in doubt; 2a) [listing 2 of 2 here] |  |  |  | 3.2 (≈ 9.43 µM) | 3.2 (≈ 9.43 µM) | 3.2 (≈ 9.43 µM) | 3.2 (≈ 9.43 µM) | 3.2 (≈ 9.43 µM) | 3.2 (≈ 9.43 µM) | 3.2 (≈ 9.43 µM) |  |  |  |  |  |  |  |  |  |  | MIC (Pseudomonas aeruginosa; [17]): 3.2 µg/mL (≈ 9.43 µM); MIC (Candida albicans; [20]): 16 µg/mL (≈ 47.1 µM); MIC (Nannizzia gypsea; [18]): 4 µg/mL (≈ 11.8 µM); MIC (Klebsiella pneumoniae; [19]): 3.2 µg/mL (≈ 9.43 µM); MIC (Staphylococcus [7]; [13]): 3.2 µg/mL (≈ 9.43 µM)
6 | COC1OC(C)(c2ccc(-c3ccccc3)cc2)C(O)CC1N(C)C (stereo in doubt; 3a) | Active | inactive | Active |  |  |  |  |  |  |  | inactive | inactive | inactive | inactive | inactive | inactive | inactive | inactive | inactive | inactive | MIC [8]: inactive; MIC (Nannizzia gypsea): inactive
7 | COC1OC(C)(c2ccc(-c3ccccc3)cc2)C(O)CC1N1CCN(C)CC1 (stereo not given) | Active | inactive |  |  |  |  |  |  |  |  | inactive | inactive | inactive | inactive | inactive | inactive | inactive | inactive | inactive | inactive | Activity (Eimeria acervulina [5]): inactive; MIC [8]: inactive; MIC (Nannizzia gypsea): inactive
8 | COC1OC(C)(c2ccc(-c3ccccc3)cc2)C(=O)CC1N(C)C (single isomer, unassigned; isomer 1) [listing 1 of 2 here] |  |  |  |  |  |  |  |  |  |  | 16 µg/mL (≈ 47.1 µM) | 6.2 µg/mL (≈ 18.3 µM) | 6.2 µg/mL (≈ 18.3 µM) | 6.2 µg/mL (≈ 18.3 µM) | 6.2 µg/mL (≈ 18.3 µM) | 6.2 µg/mL (≈ 18.3 µM) | 6.2 µg/mL (≈ 18.3 µM) | 6.2 µg/mL (≈ 18.3 µM) | 6.2 µg/mL (≈ 18.3 µM) | 6.2 µg/mL (≈ 18.3 µM) | MIC [6]: 6.2 µg/mL (≈ 18.3 µM); MIC (Nannizzia gypsea): 8 µg/mL (≈ 23.6 µM)
9 | CNC1CC(=O)C(C)(c2ccc(-c3ccccc3)cc2)OC1OC (stereo not given) | Active |  |  | 0.8 (≈ 2.46 µM) | 0.8 (≈ 2.46 µM) | 0.8 (≈ 2.46 µM) | 0.8 (≈ 2.46 µM) | 0.8 (≈ 2.46 µM) | 0.8 (≈ 2.46 µM) | 0.8 (≈ 2.46 µM) |  |  |  |  |  |  |  |  |  |  | Activity (Eimeria acervulina [5]): inactive; MIC (Pseudomonas aeruginosa; [17]): 0.8 µg/mL (≈ 2.46 µM); MIC (Klebsiella pneumoniae; [19]): 0.8 µg/mL (≈ 2.46 µM); MIC (Staphylococcus [7]; [13]): 0.8 µg/mL (≈ 2.46 µM)
10 | COC1C=CC(=O)C(C)(c2ccc(-c3ccccc3)cc2)O1 (stereo in doubt; 1a) [listing 2 of 2 here] |  |  |  | 6.2 (≈ 21.1 µM) | 6.2 (≈ 21.1 µM) | 6.2 (≈ 21.1 µM) | 6.2 (≈ 21.1 µM) | 6.2 (≈ 21.1 µM) | 6.2 (≈ 21.1 µM) | 6.2 (≈ 21.1 µM) |  |  |  |  |  |  |  |  |  |  | MIC (Pseudomonas aeruginosa; [17]): 6.2 µg/mL (≈ 21.1 µM); MIC (Candida albicans; [20]): 32 µg/mL (≈ 109 µM); MIC (Nannizzia gypsea; [18]): 2 µg/mL (≈ 6.79 µM); MIC (Klebsiella pneumoniae; [19]): 6.2 µg/mL (≈ 21.1 µM); MIC (Staphylococcus [7]; [13]): 6.2 µg/mL (≈ 21.1 µM)
11 | COC1OC(C)(c2ccc(-c3ccccc3)cc2)C(O)CC1N(C)C (single isomer, unassigned; isomer 1) | Active | inactive | Active |  |  |  |  |  |  |  | inactive | inactive | inactive | inactive | inactive | inactive | inactive | inactive | inactive | inactive | MIC [8]: inactive; MIC (Nannizzia gypsea): inactive
12 | COC1C=CC(=O)C(C)(c2ccc(-c3ccccc3)cc2)O1 (single isomer, unassigned; isomer 1) [listing 1 of 2 here] |  | 8 µg/mL (≈ 27.2 µM) |  |  |  |  |  |  |  |  |  |  |  |  |  |  |  |  |  |  | Activity (Eimeria tenella [9]): inactive
13 | COC1C=CC(=O)C(C)(c2ccc(-c3ccccc3)cc2)O1 (single isomer, unassigned; isomer 1) [listing 2 of 2 here] |  |  |  |  |  |  |  |  |  |  | 16 µg/mL (≈ 54.4 µM) | 6.2 µg/mL (≈ 21.1 µM) | 6.2 µg/mL (≈ 21.1 µM) | 6.2 µg/mL (≈ 21.1 µM) | 6.2 µg/mL (≈ 21.1 µM) | 6.2 µg/mL (≈ 21.1 µM) | 6.2 µg/mL (≈ 21.1 µM) | 6.2 µg/mL (≈ 21.1 µM) | 6.2 µg/mL (≈ 21.1 µM) | 6.2 µg/mL (≈ 21.1 µM) | MIC [6]: 6.2 µg/mL (≈ 21.1 µM); MIC (Nannizzia gypsea): 2 µg/mL (≈ 6.79 µM)
14 | COC1OC(C)(c2ccc(-c3ccccc3)cc2)C(=O)CC1N(C)C (single isomer, unassigned; isomer 1) [listing 2 of 2 here] | Active | 8 µg/mL (≈ 23.6 µM) | Active |  |  |  |  |  |  |  |  |  |  |  |  |  |  |  |  |  | 
15 | CNC(=O)OC1C=CC(=O)C(C)(c2ccc(-c3ccccc3)cc2)O1 (stereo not given) | Active | 1.6 µg/mL (≈ 4.74 µM) |  |  |  |  |  |  |  |  |  | inactive | inactive | inactive | inactive | inactive | inactive | inactive | inactive | inactive | Activity (Eimeria acervulina [5]): inactive; MIC [8]: inactive; MIC (Candida albicans; [20]): 250 µg/mL (≈ 741 µM); MIC (Nannizzia gypsea; [18]): 1.6 µg/mL (≈ 4.74 µM)
